Assays:
P-gp (ABCB1) [1] = target: T1, P-gp (ABCB1) (Homo sapiens, UniProt P08183); assay: Inhibition of human P-gp expressed in high five insect cell membrane vesicles by measuring the vanadate-sensitive ATPase activity of P-gp at 2.5 uM preincubated for 5 mins in the presence of sodium orthovanadate measured after 20 mins by colorimetric method
P-gp (ABCB1) [2] = target: T1, P-gp (ABCB1); assay: Inhibition of human P-gp expressed in high five insect cell membrane vesicles by measuring the vanadate-sensitive ATPase activity of P-gp at 0.5 uM preincubated for 5 mins in the presence of sodium orthovanadate measured after 20 mins by colorimetric method
P-gp (ABCB1) [3] = target: T1, P-gp (ABCB1); assay: Activation of human P-gp expressed in high five insect cell membrane vesicles by measuring the vanadate-sensitive ATPase activity of P-gp at 0.5 uM preincubated for 5 mins in the presence of sodium orthovanadate measured after 20 mins by colorimetric method; conditions: read-out: Activity
[4] = Cytotoxicity in parental HEK293-pcDNA 3.1 transfected cells assessed as cell survival at 10 uM after 72 hrs by MTT assay; format: cell-based; conditions: human, parental HEK293 cells transfected with pcDNA 3.1
Procedure, shortened: (§1)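 HEK293 cells stably transfected with empty pcDNA3.1 vector or ABCB1 vector, kept in DMEM with 10% FBS, 1% penicillin/streptomycin, and 2 mg/mL G418 at 37°C in 5% CO2. Cells were seeded at 5000/well, and after 24 h treated with test compound alone, diluted from 10 mM DMSO stocks into medium. After 72 h, viability was read by MTT (4 mg/mL, 4 h), with formazan dissolved in DMSO and absorbance read at 570 nm.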

P-gp (ABCB1) [5] = target: T1, P-gp (ABCB1); assay: Activation of human P-gp expressed in high five insect cell membrane vesicles by measuring the vanadate-sensitive ATPase activity of P-gp at 2.5 uM preincubated for 5 mins in the presence of sodium orthovanadate measured after 20 mins by colorimetric method; conditions: read-out: Activity
HEK293 = assay: Potentiation of paclitaxel-induced cytotoxicity against parental HEK293-pcDNA 3.1 transfected cells assessed as fold reduction in paclitaxel IC50 at 10 uM pre-incubated for 1 hr before paclitaxel addition and measured after 72 hrs by MTT assay; format: functional, Homo sapiens
Procedure, shortened: (§2)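 HEK293 cells stably transfected with ABCB1 or empty pcDNA3.1 vector, kept in G418. Seeded at 5000/well and grown 24 h, then given modulator at 10 μM for 1 h before serially diluted paclitaxel (up to 10 μM). MTT read at 570 nm after 72 h. Paclitaxel IC50 from four experiments in triplicate. Fold resistance = IC50 with modulator ÷ IC50 of paclitaxel alone in vector-control cells.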

[6] = Cytotoxicity in P-gp tranfected HEK293 cells assessed as cell survival at 10 uM after 72 hrs by MTT assay; format: ADME, cell-based; conditions: human, P-gp transfected HEK293 cells; procedure, shortened: as §1
Cytochrome P450 3A4 [7] = target: T2, Cytochrome P450 3A4 (Homo sapiens, UniProt P08684); assay: Inhibition of CYP3A4 (unknown origin); format: ADME
[8] = target: T3, ATP-dependent translocase ABCB1 (Homo sapiens, UniProt P08183); assay: Inhibition of human P-gp transfected in HEK293 cells assessed as potentiation of paclitaxel-induced cytotoxicity by measuring fold reduction in paclitaxel IC50 at 10 uM pre-incubated for 1 hr before paclitaxel addition and measured after 72 hrs by MTT assay; format: cell-based; conditions: hek293, 72 h; procedure, shortened: as §2
P-gp (ABCB1) [9] = target: T1, P-gp (ABCB1); assay: Activation of human P-gp expressed in high five insect cell membrane vesicles by measuring the vanadate-sensitive ATPase activity of P-gp at 0.05 uM preincubated for 5 mins in the presence of sodium orthovanadate measured after 20 mins by colorimetric method; conditions: read-out: Activity
[10] = target: T3, ATP-dependent translocase ABCB1; assay: Displacement of [125I]-IAAP from human P-gp expressed in high five insect cell membrane vesicles preincubated for 10 mins followed by photocrosslinking for 10 mins by exposing under UV light for 10 mins by SDS-PAGE based method; conditions: for inhibition (INH): human, 10 min
Procedure, shortened: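 Membrane vesicles from P-gp-expressing High Five insect cells (65–75 μg protein/100 μL) incubated with compound (0–5 or 0–10 μM) in 50 mM MES-Tris pH 6.8, 150 mM NaCl, 37 °C, 10 min; moved to 4 °C, 4–5 nM [125I]-IAAP added under subdued light; 366 nm UV 10 min; P-gp band incorporation quantified after SDS-PAGE, DMSO-only as 100%.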

CYP3A4 [11] = target: T4, CYP3A4 (Homo sapiens, UniProt P08684); assay: Inhibition of CYP3A4 (unknown origin) at 50 uM by fluorescence based-vivid CYP450 green screening kit based assay; format: ADME
CYP3A4 [12] = target: T4, CYP3A4; assay: (§3) Inhibition of CYP3A4 (unknown origin) at 25 uM by fluorescence based-vivid CYP450 green screening kit based assay; format: ADME
P-gp (ABCB1) [13] = target: T1, P-gp (ABCB1); assay: Displacement of [125I]-IAAP from human P-gp expressed in high five insect cell membrane vesicles at >5 uM preincubated for 10 mins followed by photocrosslinking for 10 mins by exposing under UV light for 10 mins by SDS-PAGE based method; conditions: probe [125I]-IAAP, read-out: Imax
Procedure, shortened: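 Membrane vesicles (65–75 μg protein/100 μL) incubated with compound (0–5 or 0–10 μM) in 50 mM MES-Tris pH 6.8, 150 mM NaCl, 37 °C 10 min, then moved to 4 °C. 4–5 nM [125I]-IAAP (2200 Ci/mmol) added under subdued light, cross-linked at 366 nm UV 10 min. P-gp band incorporation quantified after SDS-PAGE, DMSO-only sample = 100%.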

P-gp (ABCB1) [14] = target: T1, P-gp (ABCB1); assay: Inhibition of human P-gp expressed in high five insect cell membrane vesicles by measuring the vanadate-sensitive ATPase activity of P-gp at 0.05 uM preincubated for 5 mins in the presence of sodium orthovanadate measured after 20 mins by colorimetric method
Cytochrome P450 3A4 [15] = target: T2, Cytochrome P450 3A4; assay: as §3; format: ADME; conditions: 25 µM

T4 sequence (P08684 whole entry): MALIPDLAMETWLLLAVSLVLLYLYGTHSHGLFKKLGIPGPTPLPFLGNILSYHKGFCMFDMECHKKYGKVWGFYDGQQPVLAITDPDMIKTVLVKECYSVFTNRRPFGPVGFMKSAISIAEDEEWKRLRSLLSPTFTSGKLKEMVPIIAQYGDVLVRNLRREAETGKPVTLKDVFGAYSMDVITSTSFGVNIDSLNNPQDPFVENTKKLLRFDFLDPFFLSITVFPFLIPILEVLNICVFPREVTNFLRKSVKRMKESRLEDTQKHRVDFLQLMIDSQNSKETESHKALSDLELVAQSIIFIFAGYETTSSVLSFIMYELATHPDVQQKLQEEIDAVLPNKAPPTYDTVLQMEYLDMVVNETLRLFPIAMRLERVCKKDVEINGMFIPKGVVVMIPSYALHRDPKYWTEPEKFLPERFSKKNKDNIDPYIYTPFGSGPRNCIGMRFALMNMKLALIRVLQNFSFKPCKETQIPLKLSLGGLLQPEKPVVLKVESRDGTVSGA
T3 sequence (P08183 whole entry): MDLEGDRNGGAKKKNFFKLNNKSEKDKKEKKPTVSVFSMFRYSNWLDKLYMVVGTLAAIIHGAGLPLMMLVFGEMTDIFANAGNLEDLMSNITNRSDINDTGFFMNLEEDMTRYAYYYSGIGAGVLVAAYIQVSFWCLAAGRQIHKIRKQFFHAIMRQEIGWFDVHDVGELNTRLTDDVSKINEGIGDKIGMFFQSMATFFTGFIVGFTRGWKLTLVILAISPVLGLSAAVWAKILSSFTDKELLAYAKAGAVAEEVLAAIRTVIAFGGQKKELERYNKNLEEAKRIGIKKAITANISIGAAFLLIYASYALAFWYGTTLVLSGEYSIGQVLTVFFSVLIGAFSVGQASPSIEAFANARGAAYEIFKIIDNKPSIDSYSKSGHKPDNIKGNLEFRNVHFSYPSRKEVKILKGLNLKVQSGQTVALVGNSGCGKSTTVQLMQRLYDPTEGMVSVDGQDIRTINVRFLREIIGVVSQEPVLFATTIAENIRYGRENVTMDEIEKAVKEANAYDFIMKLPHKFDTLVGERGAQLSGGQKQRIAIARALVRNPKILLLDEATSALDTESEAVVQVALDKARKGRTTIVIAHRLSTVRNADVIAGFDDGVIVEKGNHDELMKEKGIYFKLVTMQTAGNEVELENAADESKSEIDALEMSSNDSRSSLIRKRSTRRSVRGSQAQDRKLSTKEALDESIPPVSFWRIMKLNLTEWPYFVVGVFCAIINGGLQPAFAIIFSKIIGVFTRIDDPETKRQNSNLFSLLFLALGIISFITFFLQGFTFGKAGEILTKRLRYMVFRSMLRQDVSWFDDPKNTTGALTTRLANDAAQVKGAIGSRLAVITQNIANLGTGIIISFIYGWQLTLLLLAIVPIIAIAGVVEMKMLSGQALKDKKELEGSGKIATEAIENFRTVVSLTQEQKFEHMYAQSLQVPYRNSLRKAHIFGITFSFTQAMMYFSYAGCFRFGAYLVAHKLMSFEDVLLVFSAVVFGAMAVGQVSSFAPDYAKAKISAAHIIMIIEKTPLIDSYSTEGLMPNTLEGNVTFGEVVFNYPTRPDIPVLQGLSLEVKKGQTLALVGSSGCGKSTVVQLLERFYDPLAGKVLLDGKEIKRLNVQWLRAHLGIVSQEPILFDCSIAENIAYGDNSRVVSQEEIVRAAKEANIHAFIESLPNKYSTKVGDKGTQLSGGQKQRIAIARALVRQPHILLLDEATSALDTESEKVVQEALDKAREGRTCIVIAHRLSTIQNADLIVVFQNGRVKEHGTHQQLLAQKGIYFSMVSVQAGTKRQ
T1 sequence (P08183 whole entry): as above
T2 sequence (P08684 whole entry): as the sequence (P08684 whole entry) above

| SMILES | inhibition at 20 min, 2.5 µM (P-gp (ABCB1) [1]) | inhibition at 20 min, 0.5 µM (P-gp (ABCB1) [2]) | activity at 20 min, 0.5 µM (P-gp (ABCB1) [3]) | viability at 72 h, 10 µM [4] | fold change (FC) (HEK293) | viability at 72 h, 10 µM [6] | fold change (FC) [8] | inhibition at 50 µM (CYP3A4 [11]) | also measured |
| --- | --- | --- | --- | --- | --- | --- | --- | --- | --- |
| COc1cc(C(=O)NC(Cc2ccc(O)cc2)c2nc(C(=O)NC3CCC(F)(F)CC3)cs2)cc(OC)c1OC (configuration not stated) | 23% | 22.4% | – | – | – | – | – | – | – |
| CC(C)[C@H](NC(=O)C1CCC(F)(F)CC1)c1nc(C(=O)NC2CCC(F)(F)CC2)cs1 | 16.4% | – | ≤ 10% | – | – | – | – | – | – |
| COc1cc(C(=O)N[C@H](c2nc(C(=S)NC3CCC(F)(F)CC3)cs2)C(C)C)cc(OC)c1OC | 25.9% | 37.4% | – | – | – | – | – | – | – |
| COc1cc(C(=O)N[C@H](c2nc(C(=O)Nc3ccccc3C(=O)c3ccccc3)cs2)C(C)C)cc(OC)c1OC | – | – | 83% | > 80% | 1 | > 80% | 0.6 | – | activity at 20 min, 2.5 µM (P-gp (ABCB1) [5]): 88%; IC50 (Cytochrome P450 3A4 [7]): 8230 nM; activity at 20 min, 0.05 µM (P-gp (ABCB1) [9]): 54% |
| COc1cc(C(=O)N[C@H](c2nc(C(=O)NC3CCC(F)(F)CC3)cs2)C(C)C)cc(OC)c1OC | 33.9% | 30.7% | – | > 80% | 0.6 | > 80% | 0.6 | 28.7% | IC50 [10]: 100 nM; inhibition (INH) [10]: Dose-dependent effect; inhibition at 25 µM (CYP3A4 [12]): 9.32%; Emax at 10 min (P-gp (ABCB1) [13]): 90% |
| COc1cc(C(=O)N[C@H](c2nc(C(=O)NC3CCCCC3)cs2)C(C)C)cc(OC)c1OC | – | 18% | – | > 80% | 1 | > 80% | 0.6 | 52% | inhibition at 25 µM (CYP3A4 [12]): 7.03%; inhibition at 20 min, 0.05 µM (P-gp (ABCB1) [14]): 20% |
| CC(C)[C@H](NC(=O)c1cc(F)c(F)c(F)c1)c1nc(C(=O)NC2CCC(F)(F)CC2)cs1 | 23.3% | 16.6% | – | – | – | – | – | – | – |
| COc1cc(C(=O)NC(Cc2ccccc2)c2nc(C(=O)NC3CCC(F)(F)CC3)cs2)cc(OC)c1OC (configuration not stated) | 42.5% | 39.6% | – | > 80% | 0.5 | > 80% | 1.7 | 32.9% | IC50 [10]: 760 nM; inhibition (INH) [10]: Dose-dependent effect; inhibition (INH) (Cytochrome P450 3A4 [15]): Not Active |
| CC(C)[C@H](NC(=O)c1cccc(N)c1)c1nc(C(=O)Nc2ccccc2C(=O)c2ccccc2)cs1 | – | – | 308% | > 80% | 0.5 | > 80% | 17.9 | 83.3% | inhibition at 25 µM (CYP3A4 [12]): 43.6%; activity at 20 min, 0.05 µM (P-gp (ABCB1) [9]): 376% |
| COc1cc(C(=O)N[C@H](c2nc(C(=O)N[C@@H]3CCCc4ccccc43)cs2)C(C)C)cc(OC)c1OC | – | – | 33.9% | > 80% | 1.4 | > 80% | 2.9 | – | activity at 20 min, 2.5 µM (P-gp (ABCB1) [5]): 31.3% |
| COc1ccc(CCN(C)CCCC(C#N)(c2ccc(OC)c(OC)c2)C(C)C)cc1OC (configuration not stated) | – | – | – | > 80% | 0.9 | > 80% | – | – | – |

Source: ChEMBL document CHEMBL4024781, “Comprehensive Synthesis of Amino Acid-Derived Thiazole Peptidomimetic Analogues to Understand the Enigmatic Drug/Substrate-Binding Site of P-Glycoprotein” (J Med Chem, 2018)
